The nature of data set [1]: Toxicity in mouse LL/2 cells inoculated C57BL/6J mouse assessed as effect on body weight by measuring initial body weight at 25 mg/kg, ip administered for 12 days measured for every 2 days (reference value: 18.4 +/- 0.4 g). The data set is classed as organism-based. Particulars: in vivo, 288 h, time 12 day.
A short description of data set [2]: Antitumor activity against mouse LL/2 cells inoculated in C57BL/6J mouse assessed as reduction of tumor weight at 25 mg/kg, ip administered for 12 days measured at day 14 (reference value: 0.98 +/- 0.07 g). The data set is classed as functional, Lewis lung carcinoma. Conditions: time 12 day.
A short description of data set [3]: Toxicity in mouse LL/2 cells inoculated C57BL/6J mouse assessed as effect on body weight by measuring end body weight at 25 mg/kg, ip administered for 12 days and measured for every 2 days (reference value: 18.1 +/- 0.2 g). The data set is classed as organism-based. Conditions: in vivo, 288 h, time 12 day.
Data set [4] addresses T1, Protein deacetylase HDAC6 (Homo sapiens, UniProt Q9UBN7).
T1 sequence (Q9UBN7 whole entry): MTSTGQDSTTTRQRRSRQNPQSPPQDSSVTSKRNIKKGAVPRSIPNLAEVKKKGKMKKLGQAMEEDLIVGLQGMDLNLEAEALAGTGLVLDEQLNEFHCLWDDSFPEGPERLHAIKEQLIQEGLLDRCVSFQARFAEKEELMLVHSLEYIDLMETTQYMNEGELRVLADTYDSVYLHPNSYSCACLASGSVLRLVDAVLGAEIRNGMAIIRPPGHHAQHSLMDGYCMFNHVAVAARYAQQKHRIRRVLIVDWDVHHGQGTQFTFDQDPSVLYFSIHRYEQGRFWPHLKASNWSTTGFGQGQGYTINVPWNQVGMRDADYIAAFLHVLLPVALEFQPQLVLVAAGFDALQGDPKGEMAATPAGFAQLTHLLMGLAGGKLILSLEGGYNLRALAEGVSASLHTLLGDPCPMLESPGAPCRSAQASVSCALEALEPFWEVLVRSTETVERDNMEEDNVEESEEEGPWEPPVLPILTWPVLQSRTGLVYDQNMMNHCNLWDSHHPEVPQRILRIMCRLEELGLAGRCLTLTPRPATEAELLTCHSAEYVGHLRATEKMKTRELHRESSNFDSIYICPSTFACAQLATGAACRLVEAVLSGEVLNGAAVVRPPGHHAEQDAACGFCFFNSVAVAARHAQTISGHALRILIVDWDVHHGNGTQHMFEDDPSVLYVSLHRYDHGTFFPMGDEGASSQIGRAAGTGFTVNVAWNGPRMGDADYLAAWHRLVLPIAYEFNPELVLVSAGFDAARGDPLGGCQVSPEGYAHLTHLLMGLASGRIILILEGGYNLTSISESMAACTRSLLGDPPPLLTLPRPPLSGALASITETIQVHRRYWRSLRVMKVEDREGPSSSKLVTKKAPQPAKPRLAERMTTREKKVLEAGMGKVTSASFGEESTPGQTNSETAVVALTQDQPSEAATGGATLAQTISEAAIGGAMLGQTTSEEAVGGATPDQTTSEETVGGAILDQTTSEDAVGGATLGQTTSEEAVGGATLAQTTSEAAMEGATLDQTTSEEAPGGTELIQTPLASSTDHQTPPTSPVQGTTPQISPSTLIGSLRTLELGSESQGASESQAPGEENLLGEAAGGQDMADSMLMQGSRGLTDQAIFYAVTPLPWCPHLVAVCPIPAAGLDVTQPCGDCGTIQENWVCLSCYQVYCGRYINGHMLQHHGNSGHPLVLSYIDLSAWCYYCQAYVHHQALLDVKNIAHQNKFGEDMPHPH
In words: Inhibition of recombinant full length C-terminal FLAG-tagged human HDAC6 expressed in baculovirus infected Sf9 cells using Boc-Lys(Ac)-AMC as substrate preincubated for 15 mins followed by substrate addition and measured after 60 mins by fluorescence based assay.

Data set [5] concerns the target T2, Histone deacetylase 1 (Homo sapiens, UniProt Q13547). In words: Inhibition of recombinant full length C-terminal FLAG/His-tagged human HDAC1 expressed in baculovirus infected Sf9 cells using Boc-Lys(Ac)-AMC as substrate preincubated for 15 mins followed by substrate addition and measured after 60 mins by fluorescence based assay.
Data set [6] concerns the target Histone deacetylase 3/Nuclear receptor corepressor 2 (HDAC3/NCoR2) (Homo sapiens, UniProt O15379). Nature of the data set: Inhibition of C-terminal His-tagged recombinant human HDAC3 (1 to 428 residues)/N-terminal GST-tagged recombinant human NCoR2 (395 to 489 residues) co-expressed in baculovirus infected Sf9 cells using Boc-Lys(Ac)-AMC as substrate preincubated for 15 mins followed by substrate addition and measured after 60 mins by fluorescence based assay.

Data set [7] deals with T3, Histone deacetylase 2 (Homo sapiens, UniProt Q92769). In words: Inhibition of recombinant full length C-terminal FLAG-tagged human HDAC2 expressed in baculovirus infected Sf9 cells using Boc-Lys(Ac)-AMC as substrate preincubated for 15 mins followed by substrate addition and measured after 60 mins by fluorescence based assay.
T3 sequence (Q92769 whole entry): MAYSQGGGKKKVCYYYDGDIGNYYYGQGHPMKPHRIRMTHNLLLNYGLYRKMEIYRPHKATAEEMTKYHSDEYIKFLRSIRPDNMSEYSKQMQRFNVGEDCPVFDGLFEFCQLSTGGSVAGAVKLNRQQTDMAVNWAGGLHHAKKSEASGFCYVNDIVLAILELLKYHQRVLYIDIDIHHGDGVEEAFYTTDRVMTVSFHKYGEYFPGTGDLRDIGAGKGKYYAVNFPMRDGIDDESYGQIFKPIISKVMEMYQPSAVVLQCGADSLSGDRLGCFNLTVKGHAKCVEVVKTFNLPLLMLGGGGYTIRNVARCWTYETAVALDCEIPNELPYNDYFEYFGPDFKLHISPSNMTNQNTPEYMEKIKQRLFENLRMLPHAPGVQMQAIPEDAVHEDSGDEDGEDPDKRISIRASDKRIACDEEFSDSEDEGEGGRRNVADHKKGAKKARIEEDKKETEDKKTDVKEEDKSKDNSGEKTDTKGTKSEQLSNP
Data set [8] has as its system HL-60. Nature of the data set: Growth inhibition of human HL-60 cells after 72 hrs by trypan blue dye based assay. The data set is classed as functional. Particulars: for GI50: Homo sapiens, HL-60. Put shortly: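 HL-60 leukemia cells were exposed to compound for 72 h. Growth inhibition is reported as IG50 (half the growth inhibition concentration), as means plus SD of three independent experiments.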

Data set [9] deals with HL-60. In words: Induction of apoptosis in human HL-60 cells assessed as necrotic cells at 20 uM incubated for 24 hrs by propidium iodide and annexin-V FITC staining based FACS analysis (reference value: 0.5 %). The data set is classed as functional. A general note: In flow cytometry, cells or beads pass a laser one at a time.
The test system of data set [10] is HL-60. Nature of the data set: Induction of apoptosis in human HL-60 cells assessed as viable cells at 20 uM incubated for 24 hrs by propidium iodide and annexin-V FITC staining based FACS analysis (reference value: 93.9 %). The data set is classed as functional. Particulars: read-out: Activity.
The target in data set [11] is T3, Histone deacetylase 2. Nature of the data set: Inhibition of HDAC2 in human HL-60 cells assessed as increase in Ac-H3 level at 20 uM incubated for 24 hrs by Western blot analysis. The data set is classed as cell-based. The procedure, abridged: (§1)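 Compound given to HL-60 cells for 24 h at the stated concentrations, then lysed. Acetyl-histone H3 and acetyl-α-tubulin levels were read by Western blot, with total H3, α-tubulin or β-actin as references.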
A general note: In western blotting, separated proteins are transferred to a membrane and probed.

Data set [12] has as its system HL-60. In words: Induction of apoptosis in human HL-60 cells assessed as late apoptotic cells at 20 uM incubated for 24 hrs by propidium iodide and annexin-V FITC staining based FACS analysis (reference value: 3.7 %). The data set is classed as functional.
The target of data set [13] is Histone deacetylase 3 (Homo sapiens) (UniProt O15379). In words: Inhibition of HDAC3 in human HL-60 cells assessed as increase in Ac-H3 level at 20 uM incubated for 24 hrs by Western blot analysis. The data set is classed as cell-based. The procedure, abridged: as §1
Sequence of Histone deacetylase 3 (Homo sapiens) (O15379 whole entry): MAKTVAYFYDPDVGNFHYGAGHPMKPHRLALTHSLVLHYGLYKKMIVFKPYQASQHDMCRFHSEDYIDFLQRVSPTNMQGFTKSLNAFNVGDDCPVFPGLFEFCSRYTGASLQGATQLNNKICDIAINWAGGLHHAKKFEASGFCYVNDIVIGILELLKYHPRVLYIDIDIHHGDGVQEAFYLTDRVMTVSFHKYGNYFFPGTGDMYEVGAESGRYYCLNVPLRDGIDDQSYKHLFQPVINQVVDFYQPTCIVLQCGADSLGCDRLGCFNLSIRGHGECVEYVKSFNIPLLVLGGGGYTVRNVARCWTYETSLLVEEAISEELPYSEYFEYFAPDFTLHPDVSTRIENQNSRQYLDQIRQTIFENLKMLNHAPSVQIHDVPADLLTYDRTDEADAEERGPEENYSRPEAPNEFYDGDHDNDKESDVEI
For data set [14], the system named is HL-60. Nature of the data set: Induction of apoptosis in human HL-60 cells assessed as early apoptotic cells at 20 uM incubated for 24 hrs by propidium iodide and annexin-V FITC staining based FACS analysis (reference value: […]). The data set is classed as functional.
The target of data set [15] is T2, Histone deacetylase 1. In words: Inhibition of HDAC1 in human HL-60 cells assessed as increase in Ac-H3 level at 20 uM incubated for 24 hrs by Western blot analysis. The data set is classed as cell-based. The procedure, abridged: as §1

Active and inactive are the calls of the source. No cut-off for these calls is given here.

T2 sequence (Q13547 whole entry, the tested form may be a part): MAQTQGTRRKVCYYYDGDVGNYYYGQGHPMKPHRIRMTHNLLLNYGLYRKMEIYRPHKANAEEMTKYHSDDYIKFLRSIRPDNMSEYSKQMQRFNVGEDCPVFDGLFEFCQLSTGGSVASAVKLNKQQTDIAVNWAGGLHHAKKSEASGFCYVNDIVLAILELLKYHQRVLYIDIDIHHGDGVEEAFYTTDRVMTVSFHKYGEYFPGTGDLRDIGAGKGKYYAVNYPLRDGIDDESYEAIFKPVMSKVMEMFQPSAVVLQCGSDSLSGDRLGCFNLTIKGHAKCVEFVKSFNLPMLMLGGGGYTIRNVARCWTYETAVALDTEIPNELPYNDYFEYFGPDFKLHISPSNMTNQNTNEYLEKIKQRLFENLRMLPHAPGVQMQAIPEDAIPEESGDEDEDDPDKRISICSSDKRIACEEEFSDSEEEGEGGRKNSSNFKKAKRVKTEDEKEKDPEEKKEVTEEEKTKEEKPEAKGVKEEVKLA
Sequence of Histone deacetylase 3/Nuclear receptor corepressor 2 (HDAC3/NCoR2) (O15379 whole entry, the tested form may be a part): as the sequence (O15379 whole entry) above
Sequence of Histone deacetylase 3/Nuclear receptor corepressor 2 (HDAC3/NCoR2) (Q9Y618 whole entry, further chain, the tested form may be a part): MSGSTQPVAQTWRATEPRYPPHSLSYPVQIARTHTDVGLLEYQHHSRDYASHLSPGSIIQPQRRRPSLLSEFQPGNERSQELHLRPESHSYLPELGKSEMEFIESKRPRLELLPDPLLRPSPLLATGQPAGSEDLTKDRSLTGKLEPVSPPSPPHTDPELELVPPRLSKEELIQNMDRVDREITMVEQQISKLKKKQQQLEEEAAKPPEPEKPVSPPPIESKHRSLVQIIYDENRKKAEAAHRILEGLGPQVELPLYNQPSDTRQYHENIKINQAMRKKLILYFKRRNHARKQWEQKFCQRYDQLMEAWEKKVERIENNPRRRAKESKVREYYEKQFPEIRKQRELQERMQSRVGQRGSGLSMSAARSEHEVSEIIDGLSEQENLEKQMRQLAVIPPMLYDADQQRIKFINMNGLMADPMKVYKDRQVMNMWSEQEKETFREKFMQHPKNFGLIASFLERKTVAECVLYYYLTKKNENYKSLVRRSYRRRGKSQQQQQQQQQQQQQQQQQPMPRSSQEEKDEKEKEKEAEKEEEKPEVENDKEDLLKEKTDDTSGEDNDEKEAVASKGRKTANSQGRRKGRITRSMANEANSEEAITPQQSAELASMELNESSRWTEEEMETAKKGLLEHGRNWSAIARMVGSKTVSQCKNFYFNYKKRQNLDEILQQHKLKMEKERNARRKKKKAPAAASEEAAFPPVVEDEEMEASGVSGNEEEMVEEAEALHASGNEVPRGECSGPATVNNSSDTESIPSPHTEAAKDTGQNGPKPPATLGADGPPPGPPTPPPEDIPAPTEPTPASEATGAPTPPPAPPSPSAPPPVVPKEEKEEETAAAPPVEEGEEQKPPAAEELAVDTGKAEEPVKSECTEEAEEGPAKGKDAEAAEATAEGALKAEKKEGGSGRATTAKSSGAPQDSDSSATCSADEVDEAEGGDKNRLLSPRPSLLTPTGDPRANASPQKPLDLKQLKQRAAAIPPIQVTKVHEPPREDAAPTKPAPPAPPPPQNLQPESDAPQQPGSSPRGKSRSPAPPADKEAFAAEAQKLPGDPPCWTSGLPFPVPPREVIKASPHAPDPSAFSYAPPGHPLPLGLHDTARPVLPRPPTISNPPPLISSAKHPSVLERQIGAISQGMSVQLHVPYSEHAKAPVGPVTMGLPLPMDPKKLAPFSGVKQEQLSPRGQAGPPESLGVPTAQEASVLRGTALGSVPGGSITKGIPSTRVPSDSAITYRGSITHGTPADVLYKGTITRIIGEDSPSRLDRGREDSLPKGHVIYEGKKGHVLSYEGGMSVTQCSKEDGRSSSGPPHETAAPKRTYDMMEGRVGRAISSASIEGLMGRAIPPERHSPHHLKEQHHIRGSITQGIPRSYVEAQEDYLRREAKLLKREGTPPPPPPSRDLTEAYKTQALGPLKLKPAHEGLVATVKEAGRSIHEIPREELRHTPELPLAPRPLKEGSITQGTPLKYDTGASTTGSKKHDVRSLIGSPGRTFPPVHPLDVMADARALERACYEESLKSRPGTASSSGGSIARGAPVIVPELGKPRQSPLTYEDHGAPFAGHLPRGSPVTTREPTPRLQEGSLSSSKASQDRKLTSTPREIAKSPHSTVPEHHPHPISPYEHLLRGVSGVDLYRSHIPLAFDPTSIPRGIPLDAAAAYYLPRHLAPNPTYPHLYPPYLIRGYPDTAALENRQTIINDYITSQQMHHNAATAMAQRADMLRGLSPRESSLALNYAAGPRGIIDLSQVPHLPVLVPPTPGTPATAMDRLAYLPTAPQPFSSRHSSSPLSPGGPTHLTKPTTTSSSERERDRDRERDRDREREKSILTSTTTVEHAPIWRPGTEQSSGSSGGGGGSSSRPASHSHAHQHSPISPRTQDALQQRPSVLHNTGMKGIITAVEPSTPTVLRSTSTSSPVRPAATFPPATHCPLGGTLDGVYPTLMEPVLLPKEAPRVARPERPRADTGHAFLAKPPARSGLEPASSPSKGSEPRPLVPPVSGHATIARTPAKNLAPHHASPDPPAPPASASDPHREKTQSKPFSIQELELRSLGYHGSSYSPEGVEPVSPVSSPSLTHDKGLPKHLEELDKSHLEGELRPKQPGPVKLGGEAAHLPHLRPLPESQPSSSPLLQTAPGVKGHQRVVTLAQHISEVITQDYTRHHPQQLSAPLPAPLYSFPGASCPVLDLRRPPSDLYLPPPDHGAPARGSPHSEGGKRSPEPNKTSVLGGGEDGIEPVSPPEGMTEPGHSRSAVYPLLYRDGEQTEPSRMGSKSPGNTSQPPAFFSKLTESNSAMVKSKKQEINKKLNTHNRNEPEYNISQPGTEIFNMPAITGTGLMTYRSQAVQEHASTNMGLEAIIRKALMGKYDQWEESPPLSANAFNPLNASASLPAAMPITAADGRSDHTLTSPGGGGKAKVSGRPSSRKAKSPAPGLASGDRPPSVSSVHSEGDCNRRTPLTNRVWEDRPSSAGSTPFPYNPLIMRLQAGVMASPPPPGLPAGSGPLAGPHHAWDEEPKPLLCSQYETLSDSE

Take `O=C(CCCCCCC(=O)Nc1ccccc1)NO` [VORINOSTAT]: the Activity in [1] is 17.9 g; in data set [2], 0.55 g; in data set [3], 18.1 g.

One may read the IC50 as the concentration that gives 50% inhibition. With `Nc1ccccc1NC(=O)CNC(=O)/C(Cc1ccc(O)c(Br)c1)=N/O`, the IC50 (in data set [4]; at Histone deacetylase 1 [5]; in data set [6]; on Histone deacetylase 2 [7]) was over 10 µM in each case. Further, the IG50 with HL-60 [8] is over 40 µM.

One may read the GI50 as the concentration at which growth is held to half of that of the control. A lower GI50 goes with more potent growth inhibition. `CCCCNC(=O)/C(Cc1ccc(O)c(Br)c1)=N/O`: the IC50 (in data set [4]; at Histone deacetylase 1 [5]; in [6]; on Histone deacetylase 2 [7]) was over 10 µM throughout. The compound also had a GI50 in the data set on HL-60 [8] of 36 µM.

Consider `O=C(O)CCNC(=O)/C(Cc1ccc(O)c(Br)c1)=N/O`, for which the results for the Activity in the data set on HL-60 [9], in the data set on HL-60 [12] and with HL-60 [14] were 0.2%, 3.4% and 2.2%, respectively. For the same compound, the IC50 (in [4]; on Histone deacetylase 1 [5]; in [6]; at Histone deacetylase 2 [7]) was over 10 µM in each case. In addition, the viability at 20 µM with HL-60 [10] was 94.2%. In addition, the inhibition result (on Histone deacetylase 2 [11]; in [13]; on Histone deacetylase 1 [15]) was “inactive” throughout. Moreover, in the data set with HL-60 [8], the GI50 was found to be 11.8 µM.

For `Nc1ccccc1NC(=O)CCNC(=O)/C(Cc1ccc(O)c(Br)c1)=N/O`, the IC50 (in data set [4]; on Histone deacetylase 1 [5]; in [6]; on Histone deacetylase 2 [7]) was over 10 µM in each case. Also, the IG50 with HL-60 [8] was over 40 µM.

In the case of `O=C(CCCNC(=O)/C(Cc1ccc(O)c(Br)c1)=N/O)NO`, the IC50 in data set [4] is over 10 µM; at Histone deacetylase 1 [5], 1.01 µM; in data set [6], over 10 µM; on Histone deacetylase 2 [7], over 10 µM. The IG50 with HL-60 [8] was over 40 µM.

`O=C(CCCCNC(=O)/C(Cc1ccc(O)c(Br)c1)=N/O)NO`: the IC50 in [4] is 1.29 µM; at Histone deacetylase 1 [5], 0.436 µM; in [6], 0.249 µM; at Histone deacetylase 2 [7] it was over 10 µM. The same compound showed an IG50 with HL-60 [8] of over 40 µM.

On to `CCCNC(=O)/C(Cc1ccc(O)c(Br)c1)=N/O`, for which the Activity in the data set on HL-60 [9] came out at 0.2%; in the data set on HL-60 [12], 2.5%; in the data set with HL-60 [14], 1.8%. Also, the 50% inhibitory concentration (IC50) (in data set [4]; on Histone deacetylase 1 [5]; in data set [6]; on Histone deacetylase 2 [7]) was over 10 µM each time. The viability at 20 µM in the data set on HL-60 [10] was 95.5%. The inhibition result (at Histone deacetylase 2 [11]; in [13]; on Histone deacetylase 1 [15]) was “inactive” throughout. Further, halving of growth in the data set on HL-60 [8] (GI50) required 13.5 µM.

On to `O=C(NCCO)/C(Cc1ccc(O)c(Br)c1)=N/O`, for which the Activity turned out to be 0.1% in the data set with HL-60 [9], 3.7% in the data set on HL-60 [12] and 1.7% with HL-60 [14]. The IC50 (in data set [4]; on Histone deacetylase 1 [5]; in [6]; at Histone deacetylase 2 [7]) was over 10 µM throughout. For the same compound, in the data set on HL-60 [10], the viability at 20 µM came out at 94.4%. Moreover, the inhibition result (at Histone deacetylase 2 [11]; in data set [13]; at Histone deacetylase 1 [15]) was “inactive” in each case. This compound came in with a GI50 in the data set with HL-60 [8] of 20 µM.

Consider `Nc1ccccc1NC(=O)CCCNC(=O)/C(Cc1ccc(O)c(Br)c1)=N/O`, for which the IC50 is over 10 µM in data set [4], over 10 µM at Histone deacetylase 1 [5], 1.83 µM in data set [6] and over 10 µM at Histone deacetylase 2 [7]. Moreover, the IG50 with HL-60 [8] is over 40 µM.

`O=C(CNC(=O)/C(Cc1ccc(O)c(Br)c1)=N/O)NO`: the IC50 in data set [4] is over 10 µM; on Histone deacetylase 1 [5], 2.93 µM; in [6], 1.23 µM; at Histone deacetylase 2 [7] it was 9.21 µM. Besides, the IG50 in the data set with HL-60 [8] is over 40 µM.

Take `Nc1ccccc1NC(=O)CCCCNC(=O)/C(Cc1ccc(O)c(Br)c1)=N/O`: the IC50 in data set [4] is over 10 µM; on Histone deacetylase 1 [5], over 10 µM; in data set [6], 1.43 µM; on Histone deacetylase 2 [7], 9.76 µM. The IG50 in the data set with HL-60 [8] is over 40 µM.
